According to ChEMBL document CHEMBL4219038, “1-Thiazol-2-yl-N-3-methyl-1H-pyrozole-5-carboxylic acid derivatives as antitumor agents” (Bioorg Med Chem Lett, 2017):
≈ marks a conversion by molar mass, not a printed value. Calls of active or inactive are those of the source. The calls are words filed in the database; no cut-off is given here.

Columns and labels:
MIA PaCa-2 = assay: Antiproliferative activity against human MIAPaCa2 cells; assay type: functional, cell-based
[1] = Antiproliferative activity against human […] cells; assay type: functional, cell-based
[2] = MRT in mouse at 50 mg/kg, po; assay type: ADME, organism-based; settings: in vivo
[3] = MRT in mouse at 100 mg/kg, po; assay type: ADME, organism-based; settings: in vivo
[4] = Cmax in mouse at 10 mg/kg; assay type: ADME, organism-based; design: dose 10 mg/kg; settings: in vivo
[5] = Dose normalized Cmax in J:Nu mouse plasma at 60 mg/kg, po qd for 7 days followed by 120 mg/kg, po qd for 5 days from day 8 to 13; assay type: ADME, organism-based; settings: in vivo
Summary of the method: (§1)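 J:Nu female mice, N = 4 per group, dosed orally once daily at 10, 30 or 60 mpk in 5% NMP, 10% PEG-400, 15% Solutol, 70% D5W. The 30 and 60 mpk groups were raised to 90 and 120 mpk from day 8 to 13.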

SU-DHL10 = assay: Antiproliferative activity against human SU-DHL10 cells; assay type: functional, cell-based
[6] = Plasma concentration (7 hrs) in J:Nu mouse at 10 mg/kg, po qd for 7 days measured on day 5; assay type: ADME, organism-based
Summary of the method: (§2)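 J:Nu female mice, N = 4 per group, dosed orally once daily at 10, 30 or 60 mg/kg in 5% NMP, 10% PEG-400, 15% Solutol, 70% D5W. Blood was sampled every other day, alternating Cmax and predose draws. Plasma concentration was taken 7 h after dosing.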

[7] = Kinetic solubility of the compound in PBS buffer at pH 7.4; assay type: physicochemical; settings: read-out: Kinetic_solubility
Summary of the method: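 Kinetic solubility measured in PBS buffer, pH 7.4.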

[8] = Clearance in iv dosed mouse; assay type: ADME, organism-based; settings: in vivo
Daudi = assay: Antiproliferative activity against human Daudi cells; assay type: functional, cell-based
[9] = Cmax in J:Nu mouse plasma at 30 mg/kg, po qd for 7 days followed by 90 mg/kg, po qd for 5 days from day 8 to 13; assay type: ADME, organism-based; design: dose 30 mg/kg, route oral; summary of the method: as §1
[10] = Half life in iv dosed mouse; assay type: ADME, organism-based; settings: in vivo
Mus musculus [11] = assay: Ratio of Cmax in mouse at 2.5 mg/kg, po to Cmax in mouse at 100 mg/kg, po; assay type: ADME, organism-based; settings: in vivo
[12] = Dose normalized AUC (0 to infinity) in J:Nu mouse plasma at 60 mg/kg, po qd for 7 days followed by 120 mg/kg, po qd for 5 days from day 8 to 13; assay type: ADME, organism-based; settings: in vivo; summary of the method: as §1
Mus musculus [13] = assay: Ratio of AUC (0 to infinity) in mouse at 2.5 mg/kg, po to Cmax in mouse at 10 mg/kg, po; assay type: ADME, organism-based; settings: in vivo
[14] = MRT in mouse at 10 mg/kg, po; assay type: ADME, organism-based; settings: in vivo
MCF-10A = assay: Antiproliferative activity against human MCF10A cells; assay type: cell-based
[15] = AUC (0 to infinity) in mouse at 10 mg/kg; assay type: ADME, organism-based; design: dose 10 mg/kg, time infinity; settings: in vivo
[16] = Initial plasma concentration in iv dosed mouse; assay type: ADME, organism-based
Mus musculus [17] = assay: Toxicity in J:Nu mouse assessed as induction of changes in critical clinical parameters at 60 mg/kg, po qd for 7 days followed by 120 mg/kg, po qd for 5 days from day 8 to 13; assay type: organism-based; settings: in vivo
Summary of the method: (§3)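 In J:Nu female mice (N = 4 per group), dosing was oral once daily at 30 or 60 mg/kg in 5% NMP/10% PEG-400/15% Solutol/70% D5W for 7 days. Doses were then raised to 90 or 120 mg/kg respectively on days 8–13. Clinical signs and body weights were recorded daily. Gross pathology, with spleen and liver weights, was done 48 h after the last dose.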

[18] = Cmax in mouse at 100 mg/kg; assay type: ADME, organism-based; design: dose 100 mg/kg; settings: in vivo
[19] = Plasma concentration (7 hrs) in J:Nu mouse at 10 mg/kg, po qd for 7 days measured on day 1; assay type: ADME, organism-based; summary of the method: as §2
B cell = assay: Antiproliferative activity against human primary B cells; assay type: cell-based
[20] = Toxicity in J:Nu mouse assessed as maximum tolerated dose at 10 to 120 mg/kg, po qd for 13 days; assay type: organism-based; settings: in vivo
HCT-116 [21] = assay: Induction of quiescence in human HCT116 cells by high content cell imaging studies; assay type: functional, cell-based
[22] = Oral bioavailability in mouse; assay type: ADME, organism-based; settings: in vivo
[23] = AUC (0 to infinity) in mouse at 100 mg/kg; assay type: ADME, organism-based; design: dose 100 mg/kg, time infinity; settings: in vivo
[24] = Cmax in J:Nu mouse plasma at 60 mg/kg, po qd for 7 days followed by 120 mg/kg, po qd for 5 days from day 8 to 13; assay type: ADME, organism-based; design: dose 60 mg/kg, route oral; summary of the method: as §1
[25] = Cmax in J:Nu mouse plasma at 10 mg/kg, po qd for 7 days; assay type: ADME, organism-based; design: dose 10 mg/kg, route oral; summary of the method: as §1
[26] = Antiproliferative activity against human TC71 cells; assay type: functional, cell-based; settings: TC-71
[27] = Dose normalized AUC (0 to infinity) in J:Nu mouse plasma at 30 mg/kg, po qd for 7 days followed by 90 mg/kg, po qd for 5 days from day 8 to 13; assay type: ADME, organism-based; settings: in vivo; summary of the method: as §1
[28] = Plasma concentration (7 hrs) in J:Nu mouse at 60 mg/kg, po qd for 7 days measured on day 5; assay type: ADME, organism-based; summary of the method: as §2
[29] = AUC (0 to infinity) in mouse at 2.5 mg/kg; assay type: ADME, organism-based; design: dose 2.5 mg/kg, time infinity; settings: in vivo
Mus musculus [30] = assay: Toxicity in J:Nu mouse assessed as changes in organ weight at 60 mg/kg, po qd for 7 days followed by 120 mg/kg, po qd for 5 days from day 8 to 13 measured 48 hrs after post last dose by pathology analysis; assay type: organism-based; settings: in vivo; summary of the method: as §3
BJAB = assay: Induction of apoptosis in human BJAB cells by high content cell imaging studies; assay type: functional, cell-based
HCT-116 [31] = assay: Cell cycle arrest in human HCT116 cells assessed as reduction in cell levels at S-phase at 0.001 to 10 uM after 24 hrs EdU-staining based high content imaging analysis; assay type: functional
Summary of the method: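 HCT-116 cells plated on poly-lysine-coated plates overnight, then treated 24 h with compound (DMSO stock diluted into McCoy's medium with 10% FBS). EdU labelling of newly synthesized DNA, 4% formaldehyde fixation, then high-content imaging in three fluorescent channels for total cell count, DNA content and S-phase cells. Means of three biological replicates, SEM.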

[32] = AUC (0 to infinity) in iv dosed mouse; assay type: ADME, organism-based; design: time infinity, route intravenous; settings: in vivo
Mus musculus [33] = assay: Toxicity in J:Nu mouse assessed as induction of adverse effects at 10 to 120 mg/kg, po qd for 13 days; assay type: organism-based; settings: in vivo, 312 h
Summary of the method: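 Oral once-daily dosing of J:Nu female mice (N = 4 per group) at 10, 30 and 60 mg/kg for 7 days. The 30 and 60 mg/kg groups were escalated to 90 and 120 mg/kg on days 8–13. Clinical signs and body weights were recorded every day.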

[34] = Cmax in po dosed mouse; assay type: ADME, organism-based; design: route oral; settings: in vivo
[35] = AUC (0 to infinity) in J:Nu mouse plasma at 30 mg/kg, po qd for 7 days followed by 90 mg/kg, po qd for 5 days from day 8 to 13; assay type: ADME, organism-based; design: dose 30 mg/kg, route oral, time infinity; summary of the method: as §1
[36] = AUC (0 to infinity) in J:Nu mouse plasma at 60 mg/kg, po qd for 7 days followed by 120 mg/kg, po qd for 5 days from day 8 to 13; assay type: ADME, organism-based; design: dose 60 mg/kg, route oral, time infinity; summary of the method: as §1
[37] = AUC (0 to infinity) in po dosed mouse; assay type: ADME, organism-based; design: route oral, time infinity; settings: in vivo

Question: Which results are given for `Cc1nn(-c2nc(-c3ccc(Cl)c(Cl)c3)c(SC(C)C)s2)c(C(=O)O)c1-c1cc(Cl)cc(Cl)c1`?
Answer: IC50 (MIA PaCa-2): 320 nM; IC50 [1]: 1570 nM; MRT [2]: 9.3 h; MRT [3]: 14.3 h; Cmax [4]: 15700 ng/mL; Cmax/dose [5]: 1066.5 ng/mL; IC50 (SU-DHL10): 430 nM; concentration at 7 h [6]: 18200 ng/mL; solubility kinetic [7]: 40.2 µM (≈ 23 µg/mL); clearance [8]: 0.8 mL/min/kg; IC50 (Daudi): 380 nM; Cmax [9]: 134000 ng/mL; half-life [10]: 8 h; Ratio (Mus musculus [11]): 0.9; AUC/dose [12]: 12800 ng·kg·h/mL/mg; Ratio (Mus musculus [13]): 10; MRT [14]: 10.1 h; IC50 (MCF-10A): 35000 nM; AUC(0-inf) [15]: 257 µg·h/mL; C0 [16]: 3190 ng/mL; Activity (Mus musculus [17]): Non-Toxic; Cmax [18]: 131000 ng/mL; concentration at 7 h [19]: 19700 ng/mL; IC50 (B cell): > 40000 nM; MTD at 312 h [20]: 90 mg/kg; Activity (HCT-116 [21]): Active; bioavailability [22]: 48.4%; AUC(0-inf) [23]: 2120 µg·h/mL; Cmax [24]: 128000 ng/mL; Cmax [25]: 29000 ng/mL; IC50 [26]: 290 nM; AUC/dose [27]: 16500 ng·kg·h/mL/mg; concentration at 7 h [28]: 79800 ng/mL; AUC(0-inf) [29]: 25.8 µg·h/mL; Activity (Mus musculus [30]): Non-Toxic; Activity (BJAB): Active; Activity (HCT-116 [31]): Active; AUC(0-inf) [32]: 10.7 µg·h/mL; Activity (Mus musculus [33]): Non-Toxic; Cmax [34]: 1320 ng/mL; AUC(0-inf) [35]: 1490 µg·h/mL; AUC(0-inf) [36]: 1540 µg·h/mL; AUC(0-inf) [37]: 25.8 µg·h/mL
